Bioassay records: PubChem, SRMLSC
Many of the other results were omitted from the sample, so hits are more common in it than they were.
Fibroblast inh: blocks proliferation of human lung fibroblasts. LL 47 human lung fibroblast viability, ATP luminescence; active compounds read low. viability, % at 10 µM. 1.1% of 85,000 active. AID 719;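 active = viability at or below 50% in the single dose screen; inactive = viability above 50%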;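 also: compound exposure lasted 72 h before the ATP readout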
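test system = LL 47 human lung fibroblasts | amount = 1,150 fibroblasts seeded per well | medium = 15% FBS in IMEM | times = overnight cell rest, 72 h compound treatment at 37 °C | measured by = CellTiter-Glo luminescence measuring cellular ATP | read-out = viability percentage against median untreated-cell control | benchmarks = cell-only wells, no compound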
HUVEC inhibit: inhibitors of human endothelial cell proliferation | viability, % at 10 µM (by protocol) | HUVEC proliferation, CellTiter-Glo luminescence, 72 h; active compounds read low | AID 648 | 1.1% of 86,000 active;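 active = viability at or below 30%; inactive = viability above 30%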
H69AR growth 86K: growth inhibitors of human H69AR lung tumor cells; 6% of 85,000 active; AID 598; viability, % at 10 µM; H69AR lung tumor viability, ATP luminescence, 72 h; active compounds read low;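 active = viability at or below 40%; inactive = viability above 40%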;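 also: multidrug resistant small cell line overexpressing MRP-1 efflux transporter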
HCT116 PTEN-null: suppresses growth of cells with PTEN deletion; viability, % at 10 µM; 1.2% of 140,000 active; HCT116 PTEN-null viability, CellTiter-Glo, 60 h; active compounds read low;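 active = viability at or below a set limit, 4 SD under the median of all tested compounds, cut at about 3.7% in these data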;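 also: PTEN knockout HCT116 line with beta catenin targeted HCT116 as companion control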
HCT116 bCat-KO: beta-catenin-lacking colon tumor cell growth suppression; HCT116 beta-catenin knockout viability, CellTiter-Glo, 60 h; active compounds read low; viability, % at 10 µM; 1.5% of 140,000 active;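 active = viability at or under a set limit, the compound median less 4 SD, cut at about 6% in these data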
A number is an active result; . = inactive; / = no result given.

SMILES	Fibroblast inh	HUVEC inhibit	H69AR growth 86K	HCT116 PTEN-null	HCT116 bCat-KO
CC(C)c1ccc(C2C3CSCC=C3C(C#N)=C(N)C2(C#N)C#N)cc1 (stereo unspecified)	.	6.8	1.4	.	.
Cc1ccc(-c2nc3ccccc3s2)cc1NC(=S)NC(=O)c1cccc2ccccc12	/	/	/	1.7	1.3
N#Cc1c(NC(=O)c2ccccc2)sc2c1CCC2	.	.	21.4	.	.
CCOC(=O)C1CCCN(C(=O)c2cc3c(-c4cccc(OC)c4)nn(C)c3s2)C1 (stereo unspecified)	.	.	22	.	.
CCN(CC)c1ccc(-c2nn3c(-c4n[nH]c5c4CCC5)nnc3s2)cc1	45	.	22	.	.
O=C(NCCN1C(=O)S/C(=C\c2cccs2)C1=O)c1ccc(=O)[nH]c1	/	/	/	.	.
CCOC(=O)Cc1csc(NC(=O)CSc2nc(N)c3c(C)c(C)sc3n2)n1	.	.	.	.	.
O=C(CNc1ccc2ccccc2c1)N/N=C/C=C/c1cccc([N+](=O)[O-])c1	/	/	/	.	.
O=C1NC(=S)N/C1=C/c1cc([N+](=O)[O-])ccc1O	.	.	.	.	.
Cc1cc(C)c2c(N)c3cccc(C)c3nc2n1	/	/	/	2.5	2.5
O=C(/C=C/Nc1ccccc1)c1ccccc1	.	.	.	.	.
Cc1noc(C)c1CSc1nnc2n(-c3ccccc3)c(=O)c3ccccc3n12	.	.	.	/	/
COc1ccc([N+](=O)[O-])cc1NC(=O)Cc1ccc(Cl)cc1	/	/	/	.	.
COc1ccc(C(=O)/C=C/c2ccc(F)cc2)c(OC(=O)c2ccc([N+](=O)[O-])cc2)c1	/	/	/	3.3	.
CC(=O)NCCC(=O)Nc1sc2c(c1-c1nc3ccccc3[nH]1)CCCC2	.	.	36	.	.
Cn1c(=O)c2c(SCc3cccc(C(F)(F)F)c3)nc(-c3ccco3)nc2n(C)c1=O	48	20	.	.	.
CN(C)c1ccc(C2C=C(c3ccc(Cl)cc3OC(F)F)Nc3ncnn32)cc1 (stereo unspecified)	.	.	14.4	.	.
O=C(O)C1C2CC3C(OC(=O)C31)C2Cl (stereo unspecified)	/	/	/	.	.
CCCOC(=O)c1cccc(Nc2nc(-c3cccnc3)nc3ccccc23)c1	/	/	/	3.6	.
Cc1ccc(S(=O)(=O)N2CCN(Cc3ccccc3)CC2)c(C)c1N(C)S(=O)(=O)c1ccccc1	/	/	/	.	.
Cn1c(=O)n(C)c2cc([N+](=O)[O-])c(N3CCN(S(=O)(=O)c4ccccc4)CC3)cc21	/	/	/	.	.
CC1CC(C)CN(S(=O)(=O)c2ccc(C(=O)Nc3nnc(-c4cccs4)o3)cc2)C1 (stereo unspecified)	.	4.2	.	.	.
O=C(/C=C/c1ccc2c(c1)OCO2)c1ccco1	/	/	/	.	.
CC1Cc2ccccc2N1Cc1nc2cc(C(F)(F)F)ccc2c(=O)[nH]1 (stereo unspecified)	.	.	36.8	.	.
Cc1ccc(-n2c(C)c3c(C)nnc(C)c3c2C)cc1C	.	.	32	.	4.0
SMILES	Fibroblast inh	HUVEC inhibit	H69AR growth 86K	HCT116 PTEN-null	HCT116 bCat-KO
CC(=O)NC(=S)Nc1cccc(S(=O)(=O)NC2=NCCC2)c1	/	/	/	.	.
C(=C\c1ccccc1)/CSc1nnc(-c2ccccc2)n1Cc1ccco1	47	.	18	.	.
CCOC(=O)c1cnc2ccc(OCC)cc2c1N1CCN(c2ccccc2OC)CC1	.	.	29	.	.
CC(C)OC(=O)c1nn2c(C(F)(F)F)cc(-c3ccco3)nc2c1Cl	.	.	.	.	.
COC(=O)c1cc(-c2ccc(Br)cc2)on1	.	.	.	.	.
CCCCN(CC)c1nc(-c2ccncc2)nc2ccccc12	.	.	20	.	.
COc1ccc(S(=O)(=O)N2CCCCC2)cc1NC(=O)CSc1ncnc2ccccc12	/	/	/	.	.
COc1cc2c(cc1NC(=O)C1CCCO1)oc1ccccc12 (stereo unspecified)	.	.	35	.	.
Cc1nnc(C)c2c(C)n(C(c3ccccc3)c3ccccc3)c(C)c12	.	.	26	.	.
CCCCCCOc1ccc(-c2ccc(C#N)cn2)cc1	/	/	/	.	.
Cc1ccc(Cl)cc1N1CCN(C(=O)Cc2c(C(=O)O)[nH]c3ccccc23)CC1	.	.	.	.	.
CCn1cc([N+](=O)[O-])c(C(=O)N2N=C(c3ccc(O)c(OC)c3)CC2c2ccccc2O)n1 (stereo unspecified)	/	/	/	.	.
COc1cc(C(=O)Nc2sc3c(c2C(=O)NCc2ccco2)CCCC3)cc(OC)c1OC	.	.	.	.	.
CC(=O)c1cnc2c(-c3ccc(Cl)cc3)c(C)nn2c1C	.	27.8	.	.	.
CCN(c1ccccc1)S(=O)(=O)c1cc(C(=O)Nc2ccc(F)c(F)c2)ccc1F	/	/	/	3.4	4.5
Oc1ccc2c(c1)oc1cc(O)ccc12	.	.	5.2	.	.
CC(Cc1ccc(O)c(O)c1)C(C)Cc1ccc(O)c(O)c1 (stereo unspecified)	.	.	33	/	/
COc1ccc(Cl)cc1NC(=O)C(C)N1CCN(C/C=C/c2ccccc2)CC1 (stereo unspecified)	.	.	40	.	.
CCOc1ccc2nc(NC(=O)c3ccoc3C)sc2c1	35	.	20	.	.
COc1cc(/C=C2/C(=N)N3C=CSC3=NC2=O)ccc1OCCCOc1cc(C)ccc1C	.	15	19	.	.
COc1ccc(/C=C/C(=O)O)cc1OC	/	/	/	.	.
CC1=CC(C)(C)Nc2ccc(OC(=O)c3cccnc3)cc21	23	.	2.6	1.1	0.7
CCCCCCCCC[n+]1cccc2c3ccccc3ccc21	/	/	/	1.2	1.2
COc1cc(/C=C/C(=O)O)cc(S(=O)(=O)NC2CC2)c1OC	/	/	/	.	.
COc1ccccc1Cn1c(/C=C/c2ccccc2)nc2ccccc21	/	/	/	.	.
SMILES	Fibroblast inh	HUVEC inhibit	H69AR growth 86K	HCT116 PTEN-null	HCT116 bCat-KO
Cc1c(C(=O)Nc2ccccc2)sc2nc[nH]c(=O)c12	/	/	/	.	.
Fc1ccc(-n2nnnc2-c2cnc(-c3cccs3)nc2C(F)(F)F)cc1	/	/	/	.	.
C=CCOC(=O)c1[nH]c2c(c1C)C(=O)CC(c1ccco1)C2 (stereo unspecified)	.	.	30	.	.
CCN1C=CC(=C2C(=O)c3ccccc3C2=O)C=C1	.	.	27	.	.
Cc1nn(C(=O)CNS(=O)(=O)c2ccccc2)c(C)c1Sc1ccc(Cl)cc1	/	/	/	.	.
CCOc1ccc2nc(NC(=O)Nc3ccccc3)sc2c1	.	.	.	.	.
